Assay outcomes as filed in PubChem BioAssay.
A selection: hits, their analogues and other compounds. The true share with any hit is near 4.5%.
OX1R antag-1: antagonists of human orexin 1 receptor (OX1R); OX1R-expressing cells, FRET antagonist read-out; inhibition, % at 6.6 µM; 330,000 tested, 1.8% active; AID 485270; in the data active = inhibition mostly above about 38%, no sharp cut-off; inactive = mostly below about 40%;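 also: 0% = agonist challenge alone and 100% = reference antagonist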
Target sequence (O43613 whole entry, looked up): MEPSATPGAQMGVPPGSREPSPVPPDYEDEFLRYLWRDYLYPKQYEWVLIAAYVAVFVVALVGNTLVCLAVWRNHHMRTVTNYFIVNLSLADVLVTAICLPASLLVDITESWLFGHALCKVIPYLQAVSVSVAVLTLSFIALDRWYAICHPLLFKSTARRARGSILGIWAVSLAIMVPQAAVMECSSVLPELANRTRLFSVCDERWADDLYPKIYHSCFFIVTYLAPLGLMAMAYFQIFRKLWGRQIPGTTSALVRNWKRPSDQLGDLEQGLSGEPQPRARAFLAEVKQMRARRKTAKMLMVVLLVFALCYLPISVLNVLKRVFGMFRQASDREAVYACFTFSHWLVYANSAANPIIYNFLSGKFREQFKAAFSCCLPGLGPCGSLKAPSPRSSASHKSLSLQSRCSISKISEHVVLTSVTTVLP
TAAR1 ag: human TAAR1 agonism; 360,000 tested, 0.99% active; activation, % at 3 µM; Q96RJ0; CHO RD-HGA16 TAAR1, Fluo-8 calcium fluorescence; vehicle wells 0%, saturating PEA agonist 100%;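 active = activation above the mean activation of all test compounds in the run plus 3 SD, cut at about 38% in these data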
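System: CHO RD-HGA16 cells carrying human TAAR1 plus Gα16; Incubation: 17-24 h seeding, 75 min 37 °C dye, 30 min RT; Measured by: Fluo-8 fluorescence, 5 s baseline then 140 s kinetic read; Control set: DMSO and PEA EC100; Replication: single well for each compound.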
TAAR1 antag: antagonists of human TAAR1; CHO RD-HGA16 TAAR1, Fluo-8 calcium fluorescence, antagonist; 360,000 tested, 1.5% active; inhibition, % at 3 µM; AID 624466;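 active = inhibition above a per-plate cutoff, the mean inhibition of test compounds on that plate plus 3 SD, cut at about 49% in these data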;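 also: 0% = DMSO plus EC80 beta-PEA response and 100% = DMSO alone without agonist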
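Test system: hTAAR1-expressing CHO RD-HGA16 cells, Gα16-coupled; Probe or stimulus: EC80 β-phenethylamine stimulus; Compound dosing: single nominal final test compound concentration of 3 µM; Timing: 140 s kinetic read after compound, 140 s after agonist; Signal: Fluo-8 calcium-sensitive fluorescence; Measure: % inhibition of agonist calcium response; Controls: DMSO and EC80 PEA controls.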
GPR7 antagonist: human neuropeptides B/W receptor 1 antagonism. inhibition, % at 4.4 µM. P48145. GPR7-expressing cells, fluorescence antagonist assay. 290,000 tested, 1.1% active. AID 1861; in the data active = inhibition above about 16%, passing the limit was not always enough;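 also: cells stimulated with the agonist NPW; 0% = agonist with vehicle and 100% = vehicle without agonist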
Target sequence (P48145 whole entry, looked up): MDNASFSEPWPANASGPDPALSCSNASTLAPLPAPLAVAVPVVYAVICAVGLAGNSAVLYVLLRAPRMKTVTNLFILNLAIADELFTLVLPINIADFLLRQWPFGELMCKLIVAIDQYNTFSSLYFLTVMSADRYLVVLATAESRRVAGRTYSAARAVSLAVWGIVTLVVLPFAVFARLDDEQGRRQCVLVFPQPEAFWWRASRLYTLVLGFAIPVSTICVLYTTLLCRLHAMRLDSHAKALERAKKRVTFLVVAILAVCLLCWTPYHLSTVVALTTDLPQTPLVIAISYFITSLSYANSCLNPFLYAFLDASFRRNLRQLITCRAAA
CHO parental Ca: counter-screen: ATP calcium response change in parental CHO cells; 330,000 tested, 0.63% active; parental CHO-K1, ATP-induced calcium, Fluo-8 fluorescence; inhibition, % at 5.6 µM;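 active = inhibition above that plate's mean sample inhibition plus 3 SD, cut at about 26% in these data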;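 also: 0% = ATP-challenged DMSO wells and 100% = DMSO wells without ATP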
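Material: parental CHO cells / Compound: single nominal dose of 5.6 µM per compound / Signal: Fluo-8 fluorescence / Replicates: singlicate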
OX1R antag-2: blocks the human orexin 1 receptor. CHO/OX1R cells, Fluo-8 calcium fluorescence, orexin A. AID 434989. 330,000 tested, 0.43% active. O43613. inhibition, % at 5 µM;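 active = inhibition above its plate's threshold, mean inhibition of all tested compounds on the plate plus 3 SD, cut at about 37% in these data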;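 also: 0% = orexin A challenge wells and 100% = SB-334867-A antagonist wells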
TAAR1 nonsel count: counter-screen for TAAR1 antagonists: nonselective antagonists; shares compounds with TAAR1 antag; counterscreen cell line, calcium fluorescence, antagonist mode; inhibition, % at 3 µM; 2,400 tested, 77% active; in the data active = inhibition above about 22%;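 also: CHO-Ga16 host cells stimulated with ATP at an EC80 level; 0% = agonist EC80 plus vehicle and 100% = vehicle without agonist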
TAAR1 antag conf: human TAAR1 antagonism, confirmed; TAAR1-expressing cells, fluorescence antagonist read-out; 2,400 tested, 40% active; shares compounds with TAAR1 antag; AID 651785; inhibition, % at 3 µM; in the data active = inhibition above about 49%;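 also: CHO-Ga16 host cells challenged with agonist PEA near its EC80; 0% = agonist at EC80 plus vehicle and 100% = vehicle with no agonist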
Ga16 ag counter-1: counter-screen for TAAR1 antagonists: nonselective Ga16 agonists; Ga16-expressing cells, calcium fluorescence, agonist counterscreen; shares compounds with TAAR1 antag; 2,400 tested, 18% active; activation, % at 3 µM; in the data active = activation above about 12%;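 also: 0% = vehicle wells and 100% = saturating stimulus response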
TAAR1 ag counter: counter-screen for human TAAR1 antagonists: TAAR1 agonists. hTAAR1 cell line, fluorescence activation, agonist mode. shares compounds with TAAR1 antag. activation, % at 3 µM. 2,400 tested, 2% active; in the data active = activation above about 37%;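 also: CHO cells stably expressing TAAR1 with calcium dye readout; 0% = DMSO vehicle and 100% = full agonist response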
TAAR1 ag conf: confirmation of human TAAR1 agonists. activation, % at 3 µM. shares compounds with TAAR1 ag. AID 651783. CHO RD-HGA16 TAAR1, Fluo-8 calcium fluorescence; scaled: DMSO 0%, maximal phenethylamine 100%. 2,400 tested, 82% active;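 active = activation above a cutoff set at the run's mean compound activation plus 3 SD, cut at about 39% in these data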
Ga16 ag counter-2: nonselective agonist in parental cells, TAAR1 agonist counter-screen; CHO-Ga16 parental, Fluo-8 calcium fluorescence; normalized to maximal ATP response, DMSO zero; activation, % at 3 µM; shares compounds with TAAR1 ag; 2,400 tested, 50% active;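 active = activation above the run cutoff, the mean activation over all tested wells plus 3 SD, cut at about 12% in these data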;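 also: 0% = DMSO wells and 100% = maximal ATP response on the peak over basal ratio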
TAAR1 desens: counter-screen for human TAAR1 agonists: agonists that desensitize TAAR1; inhibition, % at 3 µM; 2,400 tested, 46% active; shares compounds with TAAR1 ag; CHO RD-HGA16 hTAAR1, Fluo-8 calcium, beta-PEA response inhibition;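 active = inhibition above the run cutoff, the mean inhibition of all test compounds plus 3 SD, cut at about 49% in these data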;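 also: beta-PEA stimulus applied at its EC80; loss of beta-PEA calcium signal after compound pretreatment read as receptor desensitization; 0% = DMSO with beta-PEA at EC80 and 100% = DMSO alone without agonist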
Ga16 nonsel ant: nonselective Ga16 antagonism, counter-screen | inhibition, % at 3 µM | shares compounds with TAAR1 ag | AID 651952 | 2,400 tested, 39% active | CHO-Ga16 ATP-induced calcium, Fluo-8 fluorescence;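 active = inhibition above the plate's mean compound inhibition plus 3 SD, computed per plate, cut at about 22% in these data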;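 also: 0% = EC80 ATP with DMSO and 100% = DMSO wells without ATP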
* marks the source's active call; other numbers are inactive results.

`CN(C)C(Cc1ccccc1)C(=O)c1ccccc1` (stereo not given) gave OX1R antag-1 11.7, TAAR1 ag 6.4, TAAR1 antag -11.8, GPR7 antagonist -4.9, CHO parental Ca -20.6 and OX1R antag-2 -12.5.
COc1cccc(C)c1NC1=NCCO1 was read as TAAR1 ag 87.5*, TAAR1 antag 60.8*, TAAR1 ag conf 92.5*, Ga16 ag counter-2 0.6, TAAR1 desens 87.0* and Ga16 nonsel ant -2.9.
For CN1CC(C(=O)c2ccc(Cl)cc2)C(c2ccccc2F)C1 (stereo not given) the results were OX1R antag-1 4.0, TAAR1 ag 45.1*, TAAR1 antag -7.9, GPR7 antagonist 3.1, CHO parental Ca -26.5, OX1R antag-2 -18.2, TAAR1 ag conf 73.6*, Ga16 ag counter-2 4.5, TAAR1 desens 34.2 and Ga16 nonsel ant 12.6.
Screening COc1cc2c(c(OC)c1)C(=O)OC(C)CCCC(=O)CCCCC2 (stereo not given) returned OX1R antag-1 21.4, TAAR1 ag -1.5, TAAR1 antag 7.7, GPR7 antagonist -6.4, CHO parental Ca -24.2 and OX1R antag-2 -22.2.
Screening O=C1NC(=O)N(c2ccccc2)C(=O)/C1=C/C=C/c1ccco1 returned OX1R antag-1 2.2, TAAR1 ag 57.0*, TAAR1 antag 39.8, GPR7 antagonist -6.3, CHO parental Ca -6.0, OX1R antag-2 -16.7, TAAR1 ag conf 29.8, Ga16 ag counter-2 12.7*, TAAR1 desens 22.3 and Ga16 nonsel ant 2.1.
For O=P(Nc1cccnc1)(Oc1ccccc1Cl)Oc1ccccc1Cl the results were OX1R antag-1 20.3, TAAR1 ag 10.4, TAAR1 antag 69.9*, GPR7 antagonist -13.3, CHO parental Ca -12.0, OX1R antag-2 -32.5, TAAR1 nonsel count 31.6*, TAAR1 antag conf 46.6, Ga16 ag counter-1 7.1 and TAAR1 ag counter 8.7.
Screening CCCCN1C(=O)NC(=O)C2(Cc3c(nc4c(C)cccn4c3=O)N3CCc4ccccc4C32)C1=O (stereo not given) returned OX1R antag-1 1.5, TAAR1 ag 56.6*, TAAR1 antag 38.1, GPR7 antagonist 2.8, CHO parental Ca -28.6, OX1R antag-2 -30.4, TAAR1 ag conf 72.1*, Ga16 ag counter-2 28.0*, TAAR1 desens 49.4* and Ga16 nonsel ant 27.1*.
`CSCCC(c1nnnn1C1CCCC1)N1CCC2(CC1)C(=O)NCN2c1ccccc1` (stereo not given) gave TAAR1 ag 6.9 and TAAR1 antag 14.7.
`CC1CCCCC1NC1CCN(C)CC1` (stereo not given) gave OX1R antag-1 3.4, TAAR1 ag -0.4, TAAR1 antag 6.5, GPR7 antagonist -2.9, CHO parental Ca 3.4 and OX1R antag-2 -2.6.
`CSCCC(c1nnnn1C1CCCC1)N1CCC(n2c(=O)[nH]c3ccccc32)CC1` (stereo not given) gave TAAR1 ag 23.0, TAAR1 antag 55.8*, TAAR1 nonsel count 22.7*, TAAR1 antag conf 48.1, Ga16 ag counter-1 7.8 and TAAR1 ag counter 21.4.
Screening O=C(NCCN1CCC2(CC1)C(=O)NCN2c1ccccc1)c1ccccc1F returned TAAR1 ag 2.3 and TAAR1 antag -10.8.
For COc1ccc2c3c1O[C@H]1C(=O)CC[C@H]4[C@@H](C2)N(C)CC[C@]314 the results were OX1R antag-1 -0.1, TAAR1 ag 1.1, TAAR1 antag 2.2, CHO parental Ca -1.4 and OX1R antag-2 1.2.
Screening CSCCC(c1nnnn1-c1c(C)cccc1C)N1CCC(n2c(=O)[nH]c3ccccc32)CC1 (stereo not given) returned TAAR1 ag 11.2, TAAR1 antag 53.2*, TAAR1 nonsel count 24.3*, TAAR1 antag conf 54.9*, Ga16 ag counter-1 7.3 and TAAR1 ag counter 13.9.
Screening COc1cccc(C(c2nnnn2C(C)(C)C)N2CCC3(CC2)C(=O)NCN3c2ccccc2)c1OC (stereo not given) returned TAAR1 ag 9.3 and TAAR1 antag 29.8.
`CC(=O)OC1CC[C@@]2(C)C(=CC(=O)C3C4CCC(OC(C)=O)[C@@]4(C)CCC32)C1` (stereo not given in full) gave OX1R antag-1 8.2, TAAR1 ag -0.5, TAAR1 antag -9.3, CHO parental Ca -8.1 and OX1R antag-2 -19.6.
`COC(=O)C1=C(c2ccc(S(C)(=O)=O)cc2)C[C@@H]2CC[C@H]1N2C` gave OX1R antag-1 2.7, TAAR1 ag 19.6, TAAR1 antag -6.0, CHO parental Ca -8.6 and OX1R antag-2 -15.5.
For O=c1[nH]c2ccccc2n1C1CCN(C(CCc2ccccc2)c2nnnn2C2CCCCC2)CC1 (stereo not given) the results were TAAR1 ag 9.3, TAAR1 antag 58.0*, TAAR1 nonsel count 26.2*, TAAR1 antag conf 46.4, Ga16 ag counter-1 4.3 and TAAR1 ag counter 10.6.
`COc1ccc(CCNCc2ccncc2)cc1` gave OX1R antag-1 12.1, TAAR1 ag 46.4*, TAAR1 antag -0.1, GPR7 antagonist 1.8, CHO parental Ca -16.6, OX1R antag-2 -16.6, TAAR1 ag conf 67.0*, Ga16 ag counter-2 3.5, TAAR1 desens 28.0 and Ga16 nonsel ant 4.9.
